Results from ChEMBL document CHEMBL3046812, “Synthesis, fungicidal activity, and 3D-QSAR of pyridazinone-substituted 1,3,4-oxadiazoles and 1,3,4-thiadiazoles” (2002).

What follows are compounds tested on Puccinia recondita (assay: Antifungal activity against Puccinia recondita infected wheat leaves after 10 days relative to triadimefon).
Type: functional
How it was run: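 Wheat leaves inoculated with Puccinia recondita uredospores mixed 1:10 with talcum powder, held 24 h in a moist chamber, then sprayed once dry with 0.001 M compound solutions in water/DMF (5:1, with Sorpal-144). Plants kept in greenhouse; percent disease control versus untreated pots scored 10 days after treatment. Three replicates; triadimefon reference tested at 100 ppm under identical conditions.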

Q: Which “inhibition (INH)” value does the source give for Cc1cc(=O)c(-c2nnc(Nc3cccc(C(F)(F)F)c3)s2)nn1-c1c(Cl)cccc1Cl here?
A: Its value is 0.5%.

Q: Cc1cc(=O)c(-c2nnc(Nc3ccccc3F)s2)nn1-c1ccc(Cl)cc1 was tested. Which “inhibition (INH)” value did it give?
A: Its value is 0.5%.

Q: Cc1cc(=O)c(-c2nnc(Nc3ccccc3)s2)nn1-c1ccc(Cl)cc1Cl was tested. Which “inhibition (INH)” value did it give?
A: The value was 0.2%.

Q: Cc1cc(=O)c(-c2nnc(Nc3ccccc3F)s2)nn1-c1ccccc1 was tested. Which “inhibition (INH)” value did it give?
A: Its value is 0.5%.

Q: Which “inhibition (INH)” value does the source give for Cc1cc(=O)c(-c2nnc(Nc3ccccc3F)s2)nn1-c1ccc(Cl)cc1Cl here?
A: The value was 0.8%.

Q: Which “inhibition (INH)” value does the source give for Cc1cc(=O)c(-c2nnc(Nc3ccccc3F)o2)nn1-c1ccc(Cl)cc1 here?
A: The value was 0.7%.

Q: How did the “inhibition (INH)” value turn out when Cc1cc(=O)c(-c2nnc(Nc3ccccc3F)o2)nn1-c1ccccc1 was run?
A: The value was 0.9%.

Q: Which “inhibition (INH)” value does the source give for Cc1ccc(-n2nc(-c3nnc(Nc4cccc(C(F)(F)F)c4)s3)c(=O)cc2C)c(C)c1 here?
A: Its value is 0.9%.

Q: For Cc1cc(=O)c(-c2nnc(Nc3ccccc3F)o2)nn1-c1c(Cl)cccc1Cl, which “inhibition (INH)” value is on record?
A: Its value is 0.8%.

Q: For Cc1cc(=O)c(-c2nnc(Nc3cccc(C(F)(F)F)c3)s2)nn1-c1ccccc1, which “inhibition (INH)” value is on record?
A: Its value is 0.6%.

Q: Cc1cc(=O)c(-c2nnc(Nc3ccccc3F)o2)nn1-c1ccccc1Cl was tested. Which “inhibition (INH)” value did it give?
A: Its value is 0.8%.

Q: With Cc1cc(=O)c(-c2nnc(Nc3cccc(C(F)(F)F)c3)s2)nn1-c1ccc(Cl)cc1 as the compound, how does the “inhibition (INH)” value read?
A: The value was 0.6%.

Q: How did the “inhibition (INH)” value turn out when Cc1cc(=O)c(-c2nnc(Nc3cccc(C(F)(F)F)c3)s2)nn1-c1cc(Cl)c(Cl)cc1Cl was run?
A: The value was 0.7%.

Q: How did the “inhibition (INH)” value turn out when Cc1cc(=O)c(-c2nnc(Nc3cccc(C(F)(F)F)c3)s2)nn1-c1ccc(Cl)cc1Cl was run?
A: Its value is 0.9%.

Q: For Cc1cc(=O)c(-c2nnc(Nc3ccccc3)o2)nn1-c1ccccc1Cl, which “inhibition (INH)” value is on record?
A: The value was 0.1%.

Q: Cc1ccc(-n2nc(-c3nnc(Nc4ccccc4F)s3)c(=O)cc2C)c(C)c1 was tested. Which “inhibition (INH)” value did it give?
A: The value was 0.9%.

Q: Which “inhibition (INH)” value does the source give for Cc1cc(=O)c(-c2nnc(Nc3cccc(C(F)(F)F)c3)s2)nn1-c1ccccc1Cl here?
A: The value was 0.7%.

Q: For Cc1ccc(-n2nc(-c3nnc(Nc4cccc(C(F)(F)F)c4)o3)c(=O)cc2C)c(C)c1, which “inhibition (INH)” value is on record?
A: The value was 0.7%.

Q: How did the “inhibition (INH)” value turn out when Cc1cc(=O)c(-c2nnc(Nc3ccccc3F)s2)nn1-c1ccccc1Cl was run?
A: Its value is 0.1%.

Q: Cc1cc(=O)c(-c2nnc(Nc3ccccc3)s2)nn1-c1ccccc1Cl was tested. Which “inhibition (INH)” value did it give?
A: Its value is 0.1%.

Q: Cc1ccc(-n2nc(-c3nnc(Nc4ccccc4F)o3)c(=O)cc2C)c(C)c1 was tested. Which “inhibition (INH)” value did it give?
A: Its value is 0.8%.

Q: Cc1cc(=O)c(-c2nnc(Nc3ccccc3F)s2)nn1-c1c(Cl)cccc1Cl was tested. Which “inhibition (INH)” value did it give?
A: Its value is 0.3%.

Q: For COc1ccc(Nc2nnc(-c3nn(-c4ccc(Cl)cc4)c(C)cc3=O)o2)cc1, which “inhibition (INH)” value is on record?
A: Its value is 0.8%.

Q: Which “inhibition (INH)” value does the source give for Cc1cc(=O)c(-c2nnc(Nc3ccccc3F)s2)nn1-c1cc(Cl)c(Cl)cc1Cl here?
A: Its value is 0.6%.

Q: With Cc1cc(=O)c(-c2nnc(Nc3ccccc3F)o2)nn1-c1cc(Cl)c(Cl)cc1Cl as the compound, how does the “inhibition (INH)” value read?
A: The value was 0.9%.

Q: How did the “inhibition (INH)” value turn out when Cc1cc(=O)c(-c2nnc(Nc3cccc(C(F)(F)F)c3)o2)nn1-c1ccc(Cl)cc1 was run?
A: Its value is 0.9%.

Q: Cc1cc(=O)c(-c2nnc(Nc3cccc(C(F)(F)F)c3)o2)nn1-c1ccccc1Cl was tested. Which “inhibition (INH)” value did it give?
A: The value was 0.9%.
